This note sets out measurements from ChEMBL document CHEMBL3804789, “5-Ene-4-thiazolidinones induce apoptosis in mammalian leukemia cells” (Eur J Med Chem, 2016).

The target of test [1] is T1, Retinoblastoma-associated protein (Homo sapiens) (UniProt P06400).
T1 sequence (whole entry): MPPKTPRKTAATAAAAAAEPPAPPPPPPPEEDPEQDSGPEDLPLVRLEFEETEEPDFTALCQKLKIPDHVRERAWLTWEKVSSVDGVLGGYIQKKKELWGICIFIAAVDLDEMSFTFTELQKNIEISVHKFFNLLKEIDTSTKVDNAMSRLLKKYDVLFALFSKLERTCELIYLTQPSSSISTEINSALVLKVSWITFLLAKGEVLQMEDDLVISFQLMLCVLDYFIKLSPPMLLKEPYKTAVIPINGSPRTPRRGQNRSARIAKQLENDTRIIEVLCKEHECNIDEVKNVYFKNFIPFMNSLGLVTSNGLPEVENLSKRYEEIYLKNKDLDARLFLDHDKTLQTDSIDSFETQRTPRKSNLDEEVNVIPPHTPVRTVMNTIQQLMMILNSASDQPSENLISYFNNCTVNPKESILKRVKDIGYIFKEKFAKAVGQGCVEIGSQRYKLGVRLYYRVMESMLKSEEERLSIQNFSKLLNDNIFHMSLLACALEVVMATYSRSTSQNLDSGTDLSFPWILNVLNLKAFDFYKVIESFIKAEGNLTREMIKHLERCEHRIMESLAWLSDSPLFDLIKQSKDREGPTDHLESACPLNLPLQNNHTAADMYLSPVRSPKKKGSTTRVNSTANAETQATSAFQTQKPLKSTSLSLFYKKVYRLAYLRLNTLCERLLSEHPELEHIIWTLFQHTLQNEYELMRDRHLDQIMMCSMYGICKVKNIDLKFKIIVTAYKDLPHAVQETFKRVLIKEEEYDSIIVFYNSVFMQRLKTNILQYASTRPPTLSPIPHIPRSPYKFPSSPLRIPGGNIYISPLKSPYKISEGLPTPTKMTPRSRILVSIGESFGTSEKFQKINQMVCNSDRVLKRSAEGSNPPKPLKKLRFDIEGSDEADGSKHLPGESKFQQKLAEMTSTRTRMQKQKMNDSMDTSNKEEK
The test can be described thus: Inhibition of retinoblastoma protein phosphorylation in human HL60 cells at 0.1 to 1 uM after 48 hrs by Western blot analysis. It counts as cell-based. Particulars: HL-60. In a few lines:
(§1)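 HL-60 cells exposed 48 h; proteins isolated, resolved by SDS/PAGE, transferred to PVDF and immunoblotted. Equal loading checked by re-probing the same membrane for beta-actin. Peroxidase-labelled secondary antibodies at 1:5,000.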
Background: In western blotting, separated proteins are transferred to a membrane and probed.

In test [2] the test system is L1210. Nature of the test: Antiproliferative activity against mouse L1210 cells after 72 hrs by MTT assay. Format: functional, cell-based. Particulars: L1210, 72 h. An outline of the steps:
(§2)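 MTT viability after 72 h continuous exposure. Cells seeded 24 h beforehand at 2,000/well (adherent) or 10,000/well (suspension), then given 0, 0.01, 0.1, 0.5, 1.0 or 10.0 μM compound diluted from 10 mM DMSO stock into RPMI or DMEM with 10% FBS, 37°C, 5% CO2. IC50 taken as concentration killing 50% of cells versus untreated culture.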
For orientation: Tetrazolium dyes change colour on reduction, which living cells bring about.

Test [3] concerns MCF7. The test can be described thus: Antiproliferative activity against human MCF7 cells after 72 hrs by MTT assay. Format: functional, cell-based. Conditions: MCF7, 72 h. In a few lines: as §2
The test system of test [4] is HL-60. Nature of the test: Induction of apoptosis in human HL60 cells assessed as increase in Bax expression at 0.1 to 1 uM after 48 hrs by Western blot analysis. Format: functional, cell-based. In a few lines:
as §1

Test [5] concerns the target Mitogen-activated protein kinase; ERK1/ERK2 (Homo sapiens) (UniProt P27361+P28482). Nature of the test: Activation of ERK1/2 in human HL60 cells at 0.1 to 1 uM after 48 hrs by Western blot analysis. Particulars: HL-60. It counts as cell-based. An outline of the steps:
as §1

The nature of test [6]: Cell cycle arrest in human HL60 cells assessed as accumulation at G0/G1 phase at 0.1 to 1 uM after 8 to 48 hrs by propidium iodide staining based flow cytometry. Format: functional. Particulars: HL-60. In a few lines:
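HL-60 cells treated 8 and 48 h, washed in PBS, fixed in 70% ethanol and stored at -20°C. Then RNase (10 µg/ml) 30 min at 37°C, propidium iodide (5 µg/ml) 30 min, and cell-cycle distribution read by flow cytometry.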

The test system of test [7] is HL-60. Nature of the test: Induction of apoptosis in human HL60 cells assessed as increase in CDK1 expression at 0.1 to 1 uM after 48 hrs by Western blot analysis. Format: functional, cell-based. An outline of the steps: as §1
Test [8] can be described thus: Antiproliferative activity against HEK293T cells after 72 hrs by MTT assay. Format: cell-based. Conditions: Homo sapiens, HEK-293T. In a few lines:
as §2

For test [9], the system named is HL60/ADR. Nature of the test: Antiproliferative activity against human HL60/ADR cells at 0.01 to 10 uM by MTT assay. Format: functional, cell-based. Conditions: TDE = time-dependent effect. An outline of the steps: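 MTT viability: cells seeded 24 h at 2,000 (adherent) or 10,000 (suspension) per well, then exposed 72 h to 0.01-10.0 μM (0, 0.01, 0.1, 0.5, 1.0, 10.0 μM), diluted from 10 mM DMSO stock into medium with 10% FBS. IC50 is concentration killing 50% of cells relative to untreated control.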

Test [10] deals with HL60/ADR. The test can be described thus: Cytotoxicity against human HL60/ADR cells assessed as reduction in cell survival up to 1 uM treated for 30 mins with ROS scavenger N-acetylcysteine measured after 72 hrs by MTT assay. Format: functional, cell-based.

One may read the IC50 as the concentration needed to halve the response being measured.

The source made the active and inactive calls. No cut-off for these calls is given here. Some results are limits rather than exact numbers.

Mitogen-activated protein kinase; ERK1/ERK2 (Homo sapiens), sequence (P27361 whole entry, looked up): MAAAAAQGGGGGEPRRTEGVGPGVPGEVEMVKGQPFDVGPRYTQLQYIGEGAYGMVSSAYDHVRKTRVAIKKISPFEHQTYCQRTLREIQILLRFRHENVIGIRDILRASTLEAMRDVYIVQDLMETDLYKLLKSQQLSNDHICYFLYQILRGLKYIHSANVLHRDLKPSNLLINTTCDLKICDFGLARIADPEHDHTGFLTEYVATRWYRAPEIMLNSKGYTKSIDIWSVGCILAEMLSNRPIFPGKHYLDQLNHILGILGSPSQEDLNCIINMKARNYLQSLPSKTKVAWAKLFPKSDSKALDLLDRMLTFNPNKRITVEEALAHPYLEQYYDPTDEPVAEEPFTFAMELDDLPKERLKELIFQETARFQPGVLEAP
Mitogen-activated protein kinase; ERK1/ERK2 (Homo sapiens), sequence (P28482 whole entry, looked up): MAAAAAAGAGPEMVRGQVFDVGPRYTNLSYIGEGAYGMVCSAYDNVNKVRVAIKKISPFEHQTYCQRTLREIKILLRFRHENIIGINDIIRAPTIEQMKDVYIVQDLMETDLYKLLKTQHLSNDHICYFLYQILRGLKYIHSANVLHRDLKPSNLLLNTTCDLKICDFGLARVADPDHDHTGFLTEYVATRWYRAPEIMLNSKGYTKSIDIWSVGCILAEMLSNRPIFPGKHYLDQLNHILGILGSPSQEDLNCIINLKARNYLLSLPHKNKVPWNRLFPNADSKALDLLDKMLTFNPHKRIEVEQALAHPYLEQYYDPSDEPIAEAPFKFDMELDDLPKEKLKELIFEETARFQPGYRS

Consider `CC(=O)Oc1cccc(N2C(=O)/C(=C/N3N=C(c4ccccc4)CC3c3ccccc3O)SC2=S)c1` (stereo not given), for which the inhibition entry in test [1] is “Active”. Besides, the IC50 in test [2] is 0.7 µM; in test [3] it was 8.3 µM; in test [8] it was > 10 µM. The outcome in [4], in test [5], in [6] and in [7] was Active. Besides, in test [9], the Activity result was “tde”. The result in [10] was inactive.
